Reference: ChEMBL document CHEMBL4732155 (Eur J Med Chem, 2021)
Calls of active or inactive are those of the source. The rule behind the calls is not given here.

Tests used:
[1] = biological target: T1, Transitional endoplasmic reticulum ATPase (Homo sapiens, UniProt P55072); experiment: Inhibition of His6-tagged p97 (unknown origin) expressed in Escherichia coli BL21 (DE3) assessed as reduction in ATPase activity measured after 60 mins in presence of cysteine by biomol green reagent based assay
In short: (§1)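 His6-p97 expressed in E. coli BL21(DE3), purified by Ni-NTA and gel filtration (500–600 kDa fractions, ≥95% pure). Phosphate read by Biomol Green at 635 nm. Eight-dose titrations; IC50 from six replicates. Thiol tests added DTT or cysteine during preincubation.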
Target sequence in this assay (P55072 2-806 limits assumed): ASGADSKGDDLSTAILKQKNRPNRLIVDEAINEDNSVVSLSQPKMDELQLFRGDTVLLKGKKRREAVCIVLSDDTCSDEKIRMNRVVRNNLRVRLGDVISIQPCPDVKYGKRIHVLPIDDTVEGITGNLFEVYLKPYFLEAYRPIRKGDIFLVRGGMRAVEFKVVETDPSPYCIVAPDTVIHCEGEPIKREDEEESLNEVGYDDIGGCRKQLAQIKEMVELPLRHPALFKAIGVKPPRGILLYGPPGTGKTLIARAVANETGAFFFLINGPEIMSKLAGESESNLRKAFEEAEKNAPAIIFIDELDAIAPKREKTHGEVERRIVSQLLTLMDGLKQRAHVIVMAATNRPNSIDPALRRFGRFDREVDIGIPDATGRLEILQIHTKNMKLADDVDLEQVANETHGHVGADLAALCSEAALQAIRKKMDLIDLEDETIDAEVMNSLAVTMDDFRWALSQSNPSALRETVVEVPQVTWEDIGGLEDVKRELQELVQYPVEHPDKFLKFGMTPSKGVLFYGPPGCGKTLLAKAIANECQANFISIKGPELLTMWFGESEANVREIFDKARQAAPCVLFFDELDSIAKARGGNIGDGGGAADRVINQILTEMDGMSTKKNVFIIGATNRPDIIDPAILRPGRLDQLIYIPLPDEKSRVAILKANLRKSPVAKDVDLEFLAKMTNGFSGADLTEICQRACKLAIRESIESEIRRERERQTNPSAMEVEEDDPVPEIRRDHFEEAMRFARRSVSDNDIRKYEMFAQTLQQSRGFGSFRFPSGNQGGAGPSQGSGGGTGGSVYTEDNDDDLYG

[2] = biological target: T1, Transitional endoplasmic reticulum ATPase; experiment: Inhibition of His6-tagged p97 (unknown origin) expressed in Escherichia coli BL21 (DE3) assessed as reduction in ATPase activity measured after 60 mins in presence of DTT by biomol green reagent based assay; in short: as §1
Target sequence in this assay (P55072 2-806 limits assumed): as above

[3] = Inhibition of yeast Cdc48 T532C mutant assessed as reduction in ATPase activity measured after 60 mins by biomol green reagent based assay; parameters: species or system Saccharomyces cerevisiae
In short: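 Yeast Cdc48 ATPase activity with 200 μM ATP in Tris pH 7.4 buffer containing MgCl2, EDTA, TCEP and Triton X-100, 60 min at room temperature. Biomol Green read at 635 nm. Eight-dose titration; IC50 from six replicates.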

[4] = Inhibition of His6-tagged p97 C522T mutant (unknown origin) expressed in Escherichia coli BL21 (DE3) assessed as reduction in ATPase activity measured after 60 mins by biomol green reagent based assay; parameters: species or system Homo sapiens; in short: as §1
[5] = biological target: T1, Transitional endoplasmic reticulum ATPase; experiment: Irreversible inhibition of p97 in human HeLa cells assessed as reduction in p97-dependent reporter substrate UbG76V-GFP degradation preincubated followed by washout and measured after 17 hrs by luciferase reporter gene assay; format: cell-based; conditions: in the assay text read “GFP fluorescence assay” for “luciferase reporter gene assay”
In short: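 HeLa cells expressing UbG76V-GFP/ODD-Luc, 5000 cells/well in DMEM with 2.5% FBS. Pretreated with 4 μM MG132 for 60 min at 37 °C, PBS-washed, then given cycloheximide plus compound for 120 min. After washout, GFP decay followed in cycloheximide for an additional 17 h. GFP read by high-content imaging; luciferase read with D-luciferin; quadruplicates.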
Target sequence in this assay (P55072 2-806 limits assumed): as above

[6] = biological target: T1, Transitional endoplasmic reticulum ATPase; experiment: Inhibition of p97 (unknown origin) expressed in HEK293 cells co-expressing TCRalpha-GFP assessed as reduction in ERAD-dependent reporter substrate TCRalpha-GFP degradation at 10 uM incubated for 60 to 120 mins by immunoblotting analysis; format: cell-based; conditions: time lower 60.0 min, time upper […]
In short: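 HEK293 cells stably expressing TCRα-GFP pretreated with 4 μM MG132 for 1 h and washed. Then incubated with 50 μM cycloheximide plus 10 μM compound for 60 or 120 min before harvest. Immunoblotted with anti-GFP, with anti-p97 as loading control.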
Target sequence in this assay (P55072 2-806 limits assumed): as above

[7] = system: RPMI-8226; experiment: Antiproliferative activity against human RPMI-8226 cells after 48 hrs by celltiter-glo luminescence assay; format: functional, cell-based; conditions: RPMI-8226, 48 h
[8] = Effect on ZFAND1 expression in human HCT-116 cells at 15 uM measured after 6 hrs by LC-MS/MS analysis relative to control; format: functional
In short: (§2)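 HCT116 cells treated 6 h with DMSO, 15 μM or 30 μM compound, then pelleted. Peptides (1 μg) separated on a 25 cm C18 nano-column with a 136 min gradient and analysed by label-free LC-MS/MS on an Orbitrap Eclipse. Searched against the UniProt human database and quantified from normalized abundance. Two independent biological replicates per group; log2 fold change versus DMSO, p < 0.05.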

[9] = Effect on BRCC3 expression in human HCT-116 cells at 15 uM measured after 6 hrs by LC-MS/MS analysis relative to control; format: functional; in short: as §2
[10] = Effect on LAMP1 expression in human HCT-116 cells at 15 uM measured after 6 hrs by LC-MS/MS analysis relative to control; format: functional; in short: as §2
[11] = Effect on AUP1 expression in human HCT-116 cells at 15 uM measured after 6 hrs by LC-MS/MS analysis relative to control; format: functional; in short: as §2
[12] = Effect on BRCC3 expression in human HCT-116 cells at 30 uM measured after 6 hrs by LC-MS/MS analysis relative to control; format: functional; in short: as §2
[13] = Effect on STIM1 expression in human HCT-116 cells at 30 uM measured after 6 hrs by LC-MS/MS analysis relative to control; format: functional; in short: as §2
[14] = Effect on LAMP1 expression in human HCT-116 cells at 30 uM measured after 6 hrs by LC-MS/MS analysis relative to control; format: functional; in short: as §2
[15] = Effect on CDK2AP1 expression in human HCT-116 cells at 30 uM measured after 6 hrs by LC-MS/MS analysis relative to control; format: functional; in short: as §2
[16] = Effect on KEAP1 expression in human HCT-116 cells at 30 uM measured after 6 hrs by LC-MS/MS analysis relative to control; format: functional; in short: as §2
[17] = Effect on KNTC1 expression in human HCT-116 cells at 30 uM measured after 6 hrs by LC-MS/MS analysis relative to control; format: functional; in short: as §2
[18] = Effect on AUP1 expression in human HCT-116 cells at 30 uM measured after 6 hrs by LC-MS/MS analysis relative to control; format: functional; in short: as §2
[19] = Effect on GOLGA3 expression in human HCT-116 cells at 30 uM measured after 6 hrs by LC-MS/MS analysis relative to control; format: functional; in short: as §2
[20] = biological target: T1, Transitional endoplasmic reticulum ATPase; experiment: Inhibition of p97 in human HeLa cells assessed as reduction in proteasomal turnover of p97-dependent reporter substrate UbG76V-GFP incubated for 120 mins by GFP fluorescence imaging
Target sequence in this assay (P55072 whole entry): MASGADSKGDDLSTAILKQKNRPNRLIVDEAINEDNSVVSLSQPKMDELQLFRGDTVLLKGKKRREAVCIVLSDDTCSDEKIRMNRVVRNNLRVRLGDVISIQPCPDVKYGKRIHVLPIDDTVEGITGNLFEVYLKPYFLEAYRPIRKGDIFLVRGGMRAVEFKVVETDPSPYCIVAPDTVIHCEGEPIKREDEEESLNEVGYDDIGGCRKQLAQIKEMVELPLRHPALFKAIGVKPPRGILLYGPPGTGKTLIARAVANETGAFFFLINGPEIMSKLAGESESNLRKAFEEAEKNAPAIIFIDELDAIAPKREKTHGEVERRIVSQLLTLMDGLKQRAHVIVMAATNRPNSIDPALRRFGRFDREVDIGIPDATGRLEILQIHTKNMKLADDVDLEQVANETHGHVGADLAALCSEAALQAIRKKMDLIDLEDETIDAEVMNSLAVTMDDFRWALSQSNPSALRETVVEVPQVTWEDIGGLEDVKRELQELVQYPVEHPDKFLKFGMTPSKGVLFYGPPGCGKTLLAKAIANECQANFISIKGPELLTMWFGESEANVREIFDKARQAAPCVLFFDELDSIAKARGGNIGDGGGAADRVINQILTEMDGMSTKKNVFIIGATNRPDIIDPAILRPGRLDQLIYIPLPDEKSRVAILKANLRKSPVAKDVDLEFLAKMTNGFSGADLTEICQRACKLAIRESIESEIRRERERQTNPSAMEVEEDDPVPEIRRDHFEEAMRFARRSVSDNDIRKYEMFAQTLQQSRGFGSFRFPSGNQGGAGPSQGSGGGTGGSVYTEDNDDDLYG

In the case of C=CC(=O)Nc1ncnc2c1c(-c1ccccc1)nn2C(C)(C)C, the inhibition [1] is reported as “Active”, the inhibition [2] is reported as “Active” and the IC50 [3] is reported as 14 µM. For the same molecule, the IC50 [4] was 82 µM, the inhibition [5] was “Active” and the inhibition [6] was “Active”. It also gave an IC50 [7] of 3.4 µM, a log2FC [8] of 0.49 and a log2FC [9] of 0.94. For the same molecule, the log2FC [10] was -0.59, the log2FC [11] was -0.39 and the log2FC [12] was 0.83. The log2FC [13] was 1.65, the log2FC [14] was -0.66 and the log2FC [15] was -0.47. It also gave a log2FC [16] of -1.03, a log2FC [17] of -0.87 and a log2FC [18] of -0.43. It also gave a log2FC [19] of -0.7 and an IC50 [20] of 1.6 µM.
